Drawing on ChEMBL document CHEMBL3132830, “Discovery of a Potent Anti-tumor Agent through Regioselective Mono-N-acylation of 7H-Pyrrolo[3,2-f]quinazoline-1,3-diamine” (Medchemcomm, 2013), this text covers GI50, Activity and inhibition for 15 molecules.

The source made the active and inactive calls. No cut-off for these calls is given here. A value given as a limit tells only on which side of the number the result lay.

In one series the test system is MDA-MB-468. Description: Growth inhibition of human MDA-MB-468 cells after 72 hrs by MTT assay. It counts as functional. As to conditions: MDA-MB-468, 72 h. In outline: (§1)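 MTT assay in triple-negative breast cancer cells; 72 h continuous compound exposure; top concentration tested 100 μM. GI50 is the concentration giving 50% growth inhibition over 72 h. Values are mean ± SD of at least two independent experiments, each run in duplicate.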
Background: Formazan colour is commonly taken as a measure of viable cells.

The subject of another series is MDA-MB-231. The experiment in a line: Growth inhibition of human MDA-MB-231 cells after 72 hrs by MTT assay. To be noted: MDA-MB-231, 72 h. It counts as functional. In outline:
as §1

Series [1] relates to HMEC. The experiment in a line: Toxicity against HMEC at 0.1 uM after 72hrs by MTT assay. It counts as cell-based. As to conditions: human. In outline: (§2)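 Normal human mammary epithelial cells (HMEC) exposed to compound continuously for 72 h; toxicity read at concentrations from 0.1 μM up to 10 μM.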
The test system of another series is HEK-293T. Description: Inhibition of CREB binding protein (unknown origin) expressed in HEK293T cells assessed as reduction in CREB-mediated gene transcription up to 10 uM by CREB reporter gene assay. It counts as cell-based. To be noted: Homo sapiens. In outline:
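CREB-mediated gene transcription measured with a CREB reporter assay in HEK 293T cells; compound tested at concentrations up to 10 μM.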
For orientation: Reporter assays use an easily measured gene product as a stand-in for the process of interest.

For series [2], the target named is T1, Dihydrofolate reductase (Homo sapiens) (UniProt P00374).
T1 sequence (whole entry): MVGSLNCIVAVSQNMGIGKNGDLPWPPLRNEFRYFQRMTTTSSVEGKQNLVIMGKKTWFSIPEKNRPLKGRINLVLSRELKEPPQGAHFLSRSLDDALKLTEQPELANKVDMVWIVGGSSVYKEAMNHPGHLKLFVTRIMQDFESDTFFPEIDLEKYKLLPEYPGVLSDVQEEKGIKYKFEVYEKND
The experiment in a line: Inhibition of human DHFR up to 10 uM.

Series [3] has as its system HMEC. The experiment in a line: Toxicity against HMEC at 10 uM after 24 hrs by MTT assay. It counts as cell-based. As to conditions: human. In outline: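 HMEC given a 24 h drug treatment; toxicity assessed at concentrations up to 10 μM.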
Series [4] relates to HMEC. Description: Toxicity against HMEC at 10 uM after 72 hrs by MTT assay. It counts as cell-based. As to conditions: human. The gist of the method:
as §2

Series [5] deals with HMEC. The experiment in a line: Toxicity against HMEC up to 5 uM after 72 hrs by MTT assay. The series is classed as cell-based. To be noted: human. In outline: as §2

As to `CCC(=O)Nc1nc(N)nc2ccc3[nH]ccc3c12`, the values for the GI50 in the series with MDA-MB-468 and in the series with MDA-MB-231 were 20.3 µM and 18.7 µM, respectively.

Consider `CC(C)(C)[Si](C)(C)OCCCCC(=O)Nc1nc(N)nc2ccc3[nH]ccc3c12`, for which the GI50 in the series with MDA-MB-468 was determined as 11.1 µM; with MDA-MB-231, 15.6 µM.

Take `Nc1nc(NC(=O)c2ccc3ccccc3c2)c2c(ccc3[nH]ccc32)n1`: the figures for the GI50 with MDA-MB-468 and with MDA-MB-231 were 8.91 µM and 8.46 µM, respectively.

`CC(=O)Nc1nc(N)c2c(ccc3[nH]ccc32)n1`: the GI50 with MDA-MB-468 turned out to be 53.5 µM; in the series with MDA-MB-231, 27.2 µM.

Consider `CCCC(=O)Nc1nc(N)c2c(ccc3[nH]ccc32)n1`, for which the GI50 worked out at 27.4 µM in the series with MDA-MB-468 and 25.5 µM in the series with MDA-MB-231.

`CC(C)C(=O)Nc1nc(N)nc2ccc3[nH]ccc3c12`: the GI50 in the series on MDA-MB-468 and with MDA-MB-231 was over 100 µM in each case.

For the molecule `CC(C)(C)[Si](C)(C)OCCCCC(=O)Nc1nc(N)c2c(ccc3[nH]ccc32)n1`, the GI50 with MDA-MB-468 was found to be 2.24 µM; with MDA-MB-231, 2.43 µM.

Turning to `CCCC(=O)Nc1nc(N)nc2ccc3[nH]ccc3c12`, the results for the GI50 with MDA-MB-468 and in the series with MDA-MB-231 were 26.3 µM and 26.9 µM, respectively.

Take `Nc1nc(N)c2c(ccc3[nH]ccc32)n1`: the GI50 amounted to 3.34 µM in the series with MDA-MB-468 and 4.13 µM in the series with MDA-MB-231.

For the molecule `CCC(=O)Nc1nc(N)c2c(ccc3[nH]ccc32)n1`, the GI50 in the series with MDA-MB-468 amounted to 24.4 µM; with MDA-MB-231, 21.4 µM.

Take `CC(C)C(=O)Nc1nc(N)c2c(ccc3[nH]ccc32)n1`: the GI50 in the series on MDA-MB-468 turned out to be 29.8 µM; in the series with MDA-MB-231 it was 39.7 µM.

Regarding `COc1cccc2c1C(=O)c1c(O)c3c(c(O)c1C2=O)C[C@@](O)(C(=O)CO)C[C@@H]3O[C@H]1C[C@H](N)[C@H](O)[C@H](C)O1` [DOXORUBICIN], the Activity entry in the series on HMEC [1] was “Toxic”. Further, the GI50 with MDA-MB-468 is 0.085 µM; in the series on MDA-MB-231, 0.15 µM.

For the molecule `CC(=O)Nc1nc(NC(C)=O)c2c(ccc3[nH]ccc32)n1`, the GI50 with MDA-MB-468 and with MDA-MB-231 was over 100 µM throughout.

In the case of `Nc1nc(NC(=O)c2ccc3ccccc3c2)nc2ccc3[nH]ccc3c12`, the inhibition entry (with HEK-293T; in series [2]) was “inactive” throughout. For the same molecule, the results for the Activity result in the series on HMEC [3], with HMEC [4] and in the series with HMEC [5] were “Non-toxic”, “Toxic” and “Non-toxic”, respectively. The GI50 was found to be 0.44 µM with MDA-MB-468 and 1.6 µM in the series with MDA-MB-231.

With `CC(=O)Nc1nc(N)nc2ccc3[nH]ccc3c12`, the GI50 in the series with MDA-MB-468 was found to be 56.5 µM; with MDA-MB-231, 32.6 µM.

A word on the GI50: it is the concentration giving 50% growth inhibition. Lower therefore signals more potent growth inhibition.
